This is an account of results in ChEMBL document CHEMBL3596098, “Insights into the interaction of negative allosteric modulators with the metabotropic glutamate receptor 5: discovery and computational modeling of a new series of ligands with nanomolar affinity” (Bioorg Med Chem, 2015).

Test [1] deals with Metabotropic glutamate receptor 5 (Rattus norvegicus, UniProt P31424). As to the kind of experiment: Displacement of [3H]MPEP from mGluR5 receptor in Sprague-Dawley rat forebrain membrane after 60 mins by liquid scintillation spectrometry.
Sequence of Metabotropic glutamate receptor 5 (Rattus norvegicus, UniProt P31424) (P31424 whole entry): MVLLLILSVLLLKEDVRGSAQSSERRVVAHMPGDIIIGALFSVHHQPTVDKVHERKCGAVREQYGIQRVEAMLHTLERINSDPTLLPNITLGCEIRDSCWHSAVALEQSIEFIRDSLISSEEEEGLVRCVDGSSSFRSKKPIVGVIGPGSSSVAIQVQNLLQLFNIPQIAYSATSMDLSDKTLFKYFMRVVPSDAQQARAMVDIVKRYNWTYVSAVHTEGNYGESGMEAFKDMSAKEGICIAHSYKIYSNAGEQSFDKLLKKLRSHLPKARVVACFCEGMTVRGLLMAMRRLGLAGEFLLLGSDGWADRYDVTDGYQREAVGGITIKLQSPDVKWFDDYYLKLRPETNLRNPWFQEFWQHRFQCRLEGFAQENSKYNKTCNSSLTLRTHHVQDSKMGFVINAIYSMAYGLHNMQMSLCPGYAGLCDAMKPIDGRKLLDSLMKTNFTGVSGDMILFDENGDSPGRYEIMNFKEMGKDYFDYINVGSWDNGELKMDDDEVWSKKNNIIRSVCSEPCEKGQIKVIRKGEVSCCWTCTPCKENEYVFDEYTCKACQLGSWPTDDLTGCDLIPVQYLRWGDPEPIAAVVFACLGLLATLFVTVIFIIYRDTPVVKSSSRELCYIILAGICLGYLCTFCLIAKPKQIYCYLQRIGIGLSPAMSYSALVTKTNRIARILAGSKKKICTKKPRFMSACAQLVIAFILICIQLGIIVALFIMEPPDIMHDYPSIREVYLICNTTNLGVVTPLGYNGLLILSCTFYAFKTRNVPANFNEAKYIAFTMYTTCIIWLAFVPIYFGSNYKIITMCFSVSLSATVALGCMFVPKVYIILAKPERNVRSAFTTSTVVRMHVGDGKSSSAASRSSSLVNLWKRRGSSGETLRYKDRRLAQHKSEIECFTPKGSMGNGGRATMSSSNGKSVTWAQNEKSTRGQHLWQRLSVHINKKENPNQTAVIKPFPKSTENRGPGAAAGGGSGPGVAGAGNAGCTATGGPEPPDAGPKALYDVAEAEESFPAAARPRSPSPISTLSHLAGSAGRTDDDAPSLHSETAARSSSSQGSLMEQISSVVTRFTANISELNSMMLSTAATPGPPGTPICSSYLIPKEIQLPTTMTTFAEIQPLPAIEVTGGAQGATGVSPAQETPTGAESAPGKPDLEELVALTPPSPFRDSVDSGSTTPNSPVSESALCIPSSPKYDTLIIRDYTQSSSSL
The target of test [2] is T1, Metabotropic glutamate receptor 5 (Homo sapiens, UniProt P41594). As to the kind of experiment: Displacement of [3H]MPEP from human cloned mGluR5 receptor expressed in CHO-T-Rex cells after 60 mins by liquid scintillation spectrometry. The test is classed as cell-based. A general note: Loss of bound radioactivity is the signal in a displacement assay; it reports binding, not function.
Target sequence in this assay (P41594 whole entry): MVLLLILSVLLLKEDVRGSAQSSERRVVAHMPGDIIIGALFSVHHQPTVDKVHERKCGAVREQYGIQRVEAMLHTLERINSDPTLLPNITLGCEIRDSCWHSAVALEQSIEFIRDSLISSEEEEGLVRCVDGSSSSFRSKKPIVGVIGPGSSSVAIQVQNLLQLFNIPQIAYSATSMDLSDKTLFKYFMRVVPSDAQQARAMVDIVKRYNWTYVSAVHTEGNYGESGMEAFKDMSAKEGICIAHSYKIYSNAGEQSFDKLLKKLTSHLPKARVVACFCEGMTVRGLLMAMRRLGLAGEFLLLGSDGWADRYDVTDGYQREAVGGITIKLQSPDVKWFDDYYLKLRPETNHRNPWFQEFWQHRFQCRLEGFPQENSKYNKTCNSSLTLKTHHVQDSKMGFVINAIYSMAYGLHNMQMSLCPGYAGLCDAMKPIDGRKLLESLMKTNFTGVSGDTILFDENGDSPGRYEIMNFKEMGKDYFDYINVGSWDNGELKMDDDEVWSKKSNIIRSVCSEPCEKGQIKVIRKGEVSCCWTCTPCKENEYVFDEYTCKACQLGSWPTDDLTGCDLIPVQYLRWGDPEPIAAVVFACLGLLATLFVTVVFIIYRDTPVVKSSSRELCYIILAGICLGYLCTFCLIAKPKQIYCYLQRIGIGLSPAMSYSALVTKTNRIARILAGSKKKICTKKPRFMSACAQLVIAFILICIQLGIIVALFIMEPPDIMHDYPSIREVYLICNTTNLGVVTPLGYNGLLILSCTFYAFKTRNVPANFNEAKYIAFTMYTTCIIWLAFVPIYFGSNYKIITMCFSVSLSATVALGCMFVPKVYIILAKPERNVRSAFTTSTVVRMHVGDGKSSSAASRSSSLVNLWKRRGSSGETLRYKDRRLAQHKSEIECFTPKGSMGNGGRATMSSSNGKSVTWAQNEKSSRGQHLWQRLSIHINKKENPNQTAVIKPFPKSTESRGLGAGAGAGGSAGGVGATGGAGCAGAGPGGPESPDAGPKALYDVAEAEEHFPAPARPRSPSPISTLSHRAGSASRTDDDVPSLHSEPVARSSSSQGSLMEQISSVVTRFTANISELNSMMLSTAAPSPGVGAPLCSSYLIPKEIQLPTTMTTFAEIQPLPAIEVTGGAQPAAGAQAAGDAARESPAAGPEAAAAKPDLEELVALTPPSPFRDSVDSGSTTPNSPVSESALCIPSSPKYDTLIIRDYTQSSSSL

Test [3] concerns the target T1, Metabotropic glutamate receptor 5. As to the kind of experiment: Negative allosteric modulatory activity at human cloned mGluR5 receptor expressed in CHO-T-Rex cells assessed as inhibiton of quisqualate-induced calcium mobilization treated 10 mins prior to agonist application by fluorescence analysis. The test is classed as functional, cell-based. A digest of the protocol:
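CHO T-REx cells expressing human mGlu5, induced 18 h with 3 ng/mL tetracycline and seeded at 80,000 cells/well. Loaded 1 h at 37 °C with 2 µM Fluo-4/AM in HBSS with 20 mM HEPES and 2.5 mM probenecid, then washed. Compound (0.5% DMSO final) added 10 min before quisqualate at its daily EC80. Peak minus basal fluorescence read every 1.5 s for 60 s.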
(In general: Calcium flux is commonly read through the fluorescence of an indicator in the cells.)
Target sequence in this assay (P41594 whole entry): as above

Test [4] concerns the target T2, Metabotropic glutamate receptor 1 (Rattus norvegicus, UniProt P23385). The test can be described thus: Displacement of [3H]R214127 from rat cloned mGluR1 receptor expressed in CHO-T-Rex cells after 30 mins by liquid scintillation spectrometry. The test is classed as cell-based. An outline of the steps:
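CHO T-REx cells stably expressing rat mGlu1, derepressed by 1 µg/mL tetracycline for 18 h. Nonspecific binding with 1 µM R214127. Filtration, scintillation counting. Ki by Cheng-Prusoff.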

Test [5] has as its target T2, Metabotropic glutamate receptor 1. As to the kind of experiment: Negative allosteric modulatory activity at rat cloned mGluR1 receptor expressed in CHO-T-Rex cells assessed as inhibiton of quisqualate-induced calcium mobilization treated 10 mins prior to agonist application by fluorescence analysis. The test is classed as functional, cell-based. An outline of the steps: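 CHO T-REx cells expressing rat mGlu1, induced 18 h with 10 ng/mL tetracycline and seeded at 80,000 cells/well. Loaded with 2 µM Fluo-4/AM (1 h, 37 °C, HBSS/HEPES/probenecid), then washed. Compound (0.5% DMSO final) given 10 min before quisqualate at its daily EC80. Peak minus basal fluorescence recorded over 60 s. Three independent experiments.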

Test [6] concerns the target T1, Metabotropic glutamate receptor 5. As to the kind of experiment: Non-competitive antagonist activity at human cloned mGluR5 receptor expressed in CHO-T-Rex cells assessed as inhibiton of quisqualate-induced calcium mobilization at 0.3 nM treated 10 mins prior to agonist application by fluorescence analysis. In kind it is functional, cell-based.
Target sequence in this assay (P41594 21-1212 limits assumed): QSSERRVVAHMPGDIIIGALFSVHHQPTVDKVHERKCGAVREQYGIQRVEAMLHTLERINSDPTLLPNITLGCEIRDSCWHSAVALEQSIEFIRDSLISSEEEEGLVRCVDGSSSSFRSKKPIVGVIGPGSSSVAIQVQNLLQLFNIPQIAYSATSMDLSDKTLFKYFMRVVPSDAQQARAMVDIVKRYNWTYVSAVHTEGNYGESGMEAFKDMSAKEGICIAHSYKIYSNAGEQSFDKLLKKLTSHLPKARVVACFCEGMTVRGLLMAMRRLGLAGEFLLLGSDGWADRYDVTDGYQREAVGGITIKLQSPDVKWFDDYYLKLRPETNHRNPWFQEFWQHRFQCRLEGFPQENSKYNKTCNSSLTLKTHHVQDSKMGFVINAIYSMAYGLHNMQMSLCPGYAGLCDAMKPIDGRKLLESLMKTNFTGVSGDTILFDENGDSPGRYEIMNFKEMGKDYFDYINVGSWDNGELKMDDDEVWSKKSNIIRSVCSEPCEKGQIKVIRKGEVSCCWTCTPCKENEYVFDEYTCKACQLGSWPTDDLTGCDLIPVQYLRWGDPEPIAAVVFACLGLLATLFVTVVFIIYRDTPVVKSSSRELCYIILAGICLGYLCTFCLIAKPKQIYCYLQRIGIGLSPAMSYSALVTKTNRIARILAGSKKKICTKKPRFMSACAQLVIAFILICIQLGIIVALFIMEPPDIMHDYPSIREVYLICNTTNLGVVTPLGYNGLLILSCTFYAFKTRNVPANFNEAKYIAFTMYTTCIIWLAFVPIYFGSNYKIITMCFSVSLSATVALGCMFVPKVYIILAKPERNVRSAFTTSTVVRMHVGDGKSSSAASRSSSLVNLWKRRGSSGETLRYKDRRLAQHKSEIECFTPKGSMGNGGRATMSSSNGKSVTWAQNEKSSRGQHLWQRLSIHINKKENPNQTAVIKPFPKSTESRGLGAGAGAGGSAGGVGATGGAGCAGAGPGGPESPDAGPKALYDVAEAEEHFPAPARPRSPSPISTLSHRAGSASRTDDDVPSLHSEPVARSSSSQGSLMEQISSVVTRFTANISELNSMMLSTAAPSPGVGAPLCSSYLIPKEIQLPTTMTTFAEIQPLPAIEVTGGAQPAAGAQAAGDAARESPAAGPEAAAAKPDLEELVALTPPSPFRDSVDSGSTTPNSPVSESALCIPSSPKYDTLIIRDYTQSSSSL

T2 sequence (P23385 whole entry): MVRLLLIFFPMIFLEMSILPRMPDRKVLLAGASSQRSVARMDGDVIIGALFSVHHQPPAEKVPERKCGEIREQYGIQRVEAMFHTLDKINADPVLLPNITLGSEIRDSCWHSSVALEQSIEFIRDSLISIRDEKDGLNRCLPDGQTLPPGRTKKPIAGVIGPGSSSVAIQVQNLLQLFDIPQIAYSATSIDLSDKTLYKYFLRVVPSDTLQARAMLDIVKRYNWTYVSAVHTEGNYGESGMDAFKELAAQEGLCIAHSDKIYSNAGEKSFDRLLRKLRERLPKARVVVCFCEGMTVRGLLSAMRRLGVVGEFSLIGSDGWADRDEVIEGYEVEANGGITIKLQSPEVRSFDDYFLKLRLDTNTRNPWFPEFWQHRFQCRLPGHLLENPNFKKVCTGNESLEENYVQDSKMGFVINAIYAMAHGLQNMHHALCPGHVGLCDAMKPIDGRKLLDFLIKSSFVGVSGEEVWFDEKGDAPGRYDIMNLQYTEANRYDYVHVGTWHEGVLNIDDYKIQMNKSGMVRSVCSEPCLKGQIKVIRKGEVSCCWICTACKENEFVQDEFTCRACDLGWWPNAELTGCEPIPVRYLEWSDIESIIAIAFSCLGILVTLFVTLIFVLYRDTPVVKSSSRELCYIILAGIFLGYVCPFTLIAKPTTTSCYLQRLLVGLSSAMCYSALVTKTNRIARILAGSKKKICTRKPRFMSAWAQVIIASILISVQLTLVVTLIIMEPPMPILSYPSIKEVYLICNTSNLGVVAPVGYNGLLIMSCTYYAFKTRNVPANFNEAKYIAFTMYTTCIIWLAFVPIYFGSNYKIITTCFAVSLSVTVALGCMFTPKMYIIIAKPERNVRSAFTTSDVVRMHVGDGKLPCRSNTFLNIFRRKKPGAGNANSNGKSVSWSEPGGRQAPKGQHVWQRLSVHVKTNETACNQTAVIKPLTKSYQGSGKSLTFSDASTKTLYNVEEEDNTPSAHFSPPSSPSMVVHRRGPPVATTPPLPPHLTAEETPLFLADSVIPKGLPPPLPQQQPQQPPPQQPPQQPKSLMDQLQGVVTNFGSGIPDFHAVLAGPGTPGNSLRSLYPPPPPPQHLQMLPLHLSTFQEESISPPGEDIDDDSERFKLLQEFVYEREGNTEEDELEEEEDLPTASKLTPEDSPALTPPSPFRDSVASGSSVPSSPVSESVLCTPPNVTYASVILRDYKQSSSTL

With `O=C(c1ccccc1-c1ccccc1)N1CCN(c2ncccc2[N+](=O)[O-])CC1`, the Ki in test [1] and in test [2] was more than 10000 nM in each case.

For `O=C(c1ccc(-c2ccccc2)cc1)N1CCN(c2ncccc2[N+](=O)[O-])CC1`, the Ki was more than 1000 nM in test [1] and more than 10000 nM in test [2].

On to `Cc1ccc([N+](=O)[O-])c(N2CCC(=CC#Cc3ccc(C#N)cn3)CC2)n1`, for which the Ki in test [1] was determined as 0.4 nM; in test [2], 0.3 nM; in test [4] it was 190 nM. Also, in test [3], the IC50 turned out to be 1.3 nM.

Turning to `Cc1nc(C#Cc2ccc(-c3cccnc3)nc2)cs1`, in test [4], the Ki is more than 10000 nM.

Turning to `CN1CC(=O)N=C1NC(=O)Nc1cccc(Cl)c1` [FENOBAM ANHYDROUS], the inhibitory constant (Ki) in test [1] turned out to be 313 nM; in test [2], 162 nM. Also, the IC50 in test [3] amounted to 36.3 nM.

Consider `C=Cc1ccc([N+](=O)[O-])c(N2CCN(C(=O)C#Cc3ccccc3)CC2)n1`, for which the Ki in test [1] amounted to 1.3 nM; in test [4] it was 54.2 nM. Further, the IC50 in test [3] was determined as 42 nM.

Turning to `Cc1cccc(C#CC=C2CCN(c3ncccc3[N+](=O)[O-])CC2)c1`, the figures for the Ki in test [1], in test [2] and in test [4] were 0.4 nM, 0.3 nM and 18.6 nM, respectively. Further, the IC50 in test [3] is 1.8 nM; in test [5], 543 nM.

For the compound `O=[N+]([O-])c1cccnc1N1CCC(=CC#Cc2ccccn2)CC1`, the Ki turned out to be 0.1 nM in test [1], 0.3 nM in test [2] and 39.1 nM in test [4]. For the same compound, the IC50 in test [3] amounted to 0.4 nM; in test [5], 207 nM.

In the case of `Cc1cccc(C#CC=C2CCN(c3ccccc3)CC2)n1`, the Ki in test [1] was determined as 92 nM; in test [2], 29.2 nM. Besides, the IC50 in test [3] was 55 nM.

With `O=[N+]([O-])c1cccnc1N1CCC(=CC#Cc2ccccc2)CC1`, the Ki in test [1] is 0.6 nM; in test [2], 0.4 nM; in test [4], 4.8 nM. Moreover, the results for the IC50 in test [3] and in test [5] were 2.8 nM and 39.3 nM, respectively.

Consider `O=C(C#Cc1ccccc1)N1CCN(c2ncccc2[N+](=O)[O-])CC1`, for which the values for the Ki in test [1], in test [2] and in test [4] were 0.6 nM, 0.5 nM and 96.8 nM, respectively. The IC50 in test [3] was 0.9 nM; in test [5] it was 271 nM.

Consider `O=C(C#Cc1ccccc1)N1CCN(c2ccccc2[N+](=O)[O-])CC1`, for which the Ki was determined as 1.8 nM in test [1], 0.4 nM in test [2] and 69.3 nM in test [4].

For `Cc1cccc(C#CC=C2CCN(c3ccccc3[N+](=O)[O-])CC2)n1`, the Ki in test [1] stood at 0.2 nM; in test [2], 0.3 nM; in test [4], 70.7 nM. The IC50 was 10.4 nM in test [3] and 551 nM in test [5].

Turning to `Cc1nc(C#Cc2cccnc2)cs1`, in test [4], the Ki was more than 10000 nM.

Consider `Cc1cccc(C#C/C=C2/CCCN(c3nc(C)ccc3[N+](=O)[O-])C2)n1`, for which the Ki is 264 nM in test [2] and more than 1000 nM in test [4].

`O=C(c1cnc2ccccc2n1)N1CCN(c2ncccc2[N+](=O)[O-])CC1`: the Ki was more than 1000 nM in test [1] and more than 10000 nM in test [2].

On to `O=[N+]([O-])c1cccnc1N1CCC(=CC#Cc2cccc(Cl)c2)CC1`, for which the Ki in test [1] was 0.4 nM; in test [2], 0.5 nM; in test [4], 18.6 nM. Also, the IC50 in test [3] is 3.8 nM; in test [5], 1340 nM.

Take `O=[N+]([O-])c1cccnc1N1CCN(CC#Cc2ccccc2)CC1`: the Ki in test [1] is 117 nM; in test [2] it was 60.7 nM; in test [4] it was more than 1000 nM.

With `CC1(C)CN(c2ccc(C#CC=C3CCN(c4ncccc4[N+](=O)[O-])CC3)cc2)C1=O`, in test [2], the Ki is more than 1000 nM.

On to `N#Cc1cc(Cl)cc(C#CC=C2CCN(c3ncccc3[N+](=O)[O-])CC2)c1`, for which the figures for the Ki in test [2] and in test [4] were 283 nM and more than 1000 nM, respectively.

`Cc1ccc([N+](=O)[O-])c(N2CCN(C(=O)c3cccc(-c4ccccc4)c3)CC2)n1`: the Ki in test [1] and in test [2] was more than 10000 nM each time.

Take `Cc1cccc(C#CC=C2CCN(c3ncc(-c4ccccc4)cc3C#N)CC2)n1`: the results for the Ki in test [1], in test [2] and in test [4] were 2.9 nM, 0.5 nM and 443 nM, respectively. Also, in test [3], the IC50 amounted to 9.7 nM.

Take `Cc1cccc(C#CC=C2CCN(c3ncccc3[N+](=O)[O-])CC2)n1`: the inhibition constant Ki in test [1] is 0.03 nM; in test [2] it was 0.5 nM; in test [4], 184 nM. Moreover, the IC50 in test [3] came to 0.8 nM; in test [5], 448 nM. The inhibition in test [6] is 50%.

In test [4], `Cc1cccc(C#Cc2ccccc2)n1` displayed a Ki of more than 10000 nM.

What is called Ki is the dissociation constant of the complex between target and ligand, obtained from inhibition or displacement. A high value points to lower affinity. In general, IC50 refers to the point on the concentration scale where inhibition reaches its midpoint. The inhibition is the change of the read-out against control, counted positive when it falls.
